Results reported in PMC4349556 (Journal of pharmaceutical sciences, 2014).

Columns and labels:
[1] = Hydration of drug in buffer in the absence of lipids; format: physicochemical; conditions: after solvent removal and hydration in buffer
[2] = Plasma time course of anti-HIV drug combination lipid nanoparticles in primates; conditions: male, Macaca nemestrina (macaque), in vivo, sc
[3] = 12 HIV infected patients, prospective clinical study; cited from earlier work
[4] = DPH fluorescence anisotropy: membrane fluidity and phase transition temperature; format: physicochemical; conditions: lipid-to-drug molar ratio 8:1
[5] = Drug incorporation efficiency into lipid-drug nanoparticles; format: physicochemical; conditions: for Drug incorporation (% total): anti-HIV drug combination LNPs (ATV+RTV+TFV) used in primates, preclinical scale; for Incorporation efficiency (%): DSPC:DSPE-mPEG2000 8:2, mean ± SD of 4
In short: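 Film rehydrated in 0.9% NaCl with 20 mM sodium bicarbonate (pH 7.4) at 60°C for 2 h, then sonicated or homogenized. 50 μL aliquot dialyzed (MWCO 6,000-8,000) against 1,000 mL pH 7.4 buffer; drug quantified by HPLC/MS/MS. Efficiency = incorporated/total loaded ×100%.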

COC(=O)N[C@H](C(=O)N[C@@H](Cc1ccccc1)[C@@H](O)CN(Cc1ccc(-c2ccccn2)cc1)NC(=O)[C@@H](NC(=O)OC)C(C)(C)C)C(C)(C)C [Atazanavir (ATV), Atazanavir]
Behaviour in the absence of lipids in the mixture [1]: formed precipitates | AUC fraction (% total) 8-168 h [2]: 95.3% | Lymph node intracellular drug levels lower than those in blood [3]: ≤ 99% | Effect on DPH polarization / membrane order versus drug-free lipid control [4]: less influence on the membrane order | Drug incorporation (% total) [5]: 85.5 ± 8.2% | Incorporation efficiency (%) ([5]; lipid : drug 5 : 1 (mol/mol)): 96.5 ± 2.6% | Incorporation efficiency (%) ([5]; lipid : drug 8 : 1 (mol/mol)): 96.2 ± 3.8% | Incorporation efficiency (%) ([5]; lipid : drug 20 : 1 (mol/mol)): 97.4 ± 1.8% | Incorporation efficiency ([5]; range over lipid-to-drug molar ratios 5:1, 8:1 and 20:1): 96.2-97.4%

CC(C)CN(C[C@@H](O)[C@H](Cc1ccccc1)NC(=O)O[C@H]1CO[C@H]2OCC[C@H]21)S(=O)(=O)c1ccc(N)cc1 [Darunavir (DRV), Darunavir]
Behaviour in the absence of lipids in the mixture [1]: formed precipitates | Effect on DPH polarization / membrane order versus drug-free lipid control [4]: decreased the polarization of DPH | Reduction of Tc versus control LNPs [4]: 1.6 °C

CC(C)c1nc(CN(C)C(=O)N[C@H](C(=O)N[C@@H](Cc2ccccc2)C[C@H](O)[C@H](Cc2ccccc2)NC(=O)OCc2cncs2)C(C)C)cs1 [Ritonavir (RTV), ritonavir]
AUC fraction (% total) 8-168 h [2]: 80.4%

C[C@H](Cn1cnc2c(N)ncnc21)OCP(=O)(O)O [Tenofovir (TFV), tenofovir]
AUC fraction (% total) 8-168 h [2]: 97.4% | Drug incorporation (% total) [5]: 6.1 ± 0.8%
